pIC50: −log10 of the molar value. Values belong to the compound of their own block, whether it stands above or below them.
Experiments:
human GluK2 = human GluK2 (Homo sapiens, UniProt Q13002); format: cell-based; details: tested at a concentration of 100 μM
Outline: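 HEK293 cells stably expressing homomeric human GluK2(Q), passaged no more than 20 times. Ca2+ influx read by fluorescence plate reader with concanavalin A present. Test compound is added over a range of concentrations, then L-glutamate plus antagonist (final glutamate 10 μM). Curves are fitted with slope fixed at 1 and top/bottom fixed at 100%/0% inhibition. KB is derived from IC50 by Cheng-Prusoff.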

Solubility observations = format: physicochemical; details: for water solubility: at higher concentrations
GluN1a/GluN2B NMDAR [1] = target: GluN1a/GluN2B NMDAR (Rattus norvegicus, UniProt Q00960); format: cell-based; details: at a concentration of 100 μM
GluN1a/GluN2B NMDAR [2] = target: GluN1a/GluN2B NMDAR (Rattus norvegicus, UniProt P35439+Q00960); format: cell-based
Sequence of GluN1a/GluN2B NMDAR (Rattus norvegicus, UniProt P35439+Q00960) (Q00960 27-1482, other chains not shown): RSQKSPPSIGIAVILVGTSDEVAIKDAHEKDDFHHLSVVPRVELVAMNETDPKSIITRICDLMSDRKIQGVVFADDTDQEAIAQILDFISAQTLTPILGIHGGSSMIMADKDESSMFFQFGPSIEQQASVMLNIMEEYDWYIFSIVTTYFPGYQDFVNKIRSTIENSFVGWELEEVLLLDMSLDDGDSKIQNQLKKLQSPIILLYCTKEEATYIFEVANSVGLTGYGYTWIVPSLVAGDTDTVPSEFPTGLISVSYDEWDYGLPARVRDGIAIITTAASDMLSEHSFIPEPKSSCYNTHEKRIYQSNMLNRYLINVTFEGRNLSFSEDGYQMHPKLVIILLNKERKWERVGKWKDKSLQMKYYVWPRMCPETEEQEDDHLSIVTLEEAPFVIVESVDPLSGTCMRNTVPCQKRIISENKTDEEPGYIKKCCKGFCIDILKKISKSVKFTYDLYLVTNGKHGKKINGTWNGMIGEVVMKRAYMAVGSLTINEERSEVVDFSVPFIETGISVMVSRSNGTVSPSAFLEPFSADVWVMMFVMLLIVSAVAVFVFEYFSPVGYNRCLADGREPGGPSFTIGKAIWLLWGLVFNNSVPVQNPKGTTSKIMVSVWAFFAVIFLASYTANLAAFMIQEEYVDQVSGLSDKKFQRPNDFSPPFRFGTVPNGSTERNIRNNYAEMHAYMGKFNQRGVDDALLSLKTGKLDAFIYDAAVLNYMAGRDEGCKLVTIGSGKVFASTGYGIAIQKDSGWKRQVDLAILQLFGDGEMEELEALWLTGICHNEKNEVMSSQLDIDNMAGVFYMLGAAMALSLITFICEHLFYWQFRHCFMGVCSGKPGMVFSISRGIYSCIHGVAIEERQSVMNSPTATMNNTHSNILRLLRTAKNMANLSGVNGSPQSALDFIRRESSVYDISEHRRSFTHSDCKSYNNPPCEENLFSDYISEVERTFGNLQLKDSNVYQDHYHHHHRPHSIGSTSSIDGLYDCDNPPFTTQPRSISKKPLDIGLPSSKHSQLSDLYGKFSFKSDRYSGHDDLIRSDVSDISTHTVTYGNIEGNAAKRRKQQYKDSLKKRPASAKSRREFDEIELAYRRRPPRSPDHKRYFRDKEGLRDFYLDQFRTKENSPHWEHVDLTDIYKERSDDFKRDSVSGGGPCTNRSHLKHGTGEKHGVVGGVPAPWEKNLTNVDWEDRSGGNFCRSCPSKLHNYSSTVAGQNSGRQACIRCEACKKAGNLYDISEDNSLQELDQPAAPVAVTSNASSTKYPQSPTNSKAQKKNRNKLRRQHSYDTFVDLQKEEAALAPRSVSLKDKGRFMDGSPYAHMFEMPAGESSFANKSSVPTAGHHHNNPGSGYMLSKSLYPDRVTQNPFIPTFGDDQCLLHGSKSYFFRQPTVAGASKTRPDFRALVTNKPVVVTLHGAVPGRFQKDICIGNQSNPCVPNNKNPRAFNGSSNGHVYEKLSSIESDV

GluN1a/GluN2A NMDAR [3] = target: GluN1a/GluN2A NMDAR (Rattus norvegicus, UniProt P35439+Q00959); format: cell-based
Sequence of GluN1a/GluN2A NMDAR (Rattus norvegicus, UniProt P35439+Q00959) (Q00959 23-1464, other chains not shown): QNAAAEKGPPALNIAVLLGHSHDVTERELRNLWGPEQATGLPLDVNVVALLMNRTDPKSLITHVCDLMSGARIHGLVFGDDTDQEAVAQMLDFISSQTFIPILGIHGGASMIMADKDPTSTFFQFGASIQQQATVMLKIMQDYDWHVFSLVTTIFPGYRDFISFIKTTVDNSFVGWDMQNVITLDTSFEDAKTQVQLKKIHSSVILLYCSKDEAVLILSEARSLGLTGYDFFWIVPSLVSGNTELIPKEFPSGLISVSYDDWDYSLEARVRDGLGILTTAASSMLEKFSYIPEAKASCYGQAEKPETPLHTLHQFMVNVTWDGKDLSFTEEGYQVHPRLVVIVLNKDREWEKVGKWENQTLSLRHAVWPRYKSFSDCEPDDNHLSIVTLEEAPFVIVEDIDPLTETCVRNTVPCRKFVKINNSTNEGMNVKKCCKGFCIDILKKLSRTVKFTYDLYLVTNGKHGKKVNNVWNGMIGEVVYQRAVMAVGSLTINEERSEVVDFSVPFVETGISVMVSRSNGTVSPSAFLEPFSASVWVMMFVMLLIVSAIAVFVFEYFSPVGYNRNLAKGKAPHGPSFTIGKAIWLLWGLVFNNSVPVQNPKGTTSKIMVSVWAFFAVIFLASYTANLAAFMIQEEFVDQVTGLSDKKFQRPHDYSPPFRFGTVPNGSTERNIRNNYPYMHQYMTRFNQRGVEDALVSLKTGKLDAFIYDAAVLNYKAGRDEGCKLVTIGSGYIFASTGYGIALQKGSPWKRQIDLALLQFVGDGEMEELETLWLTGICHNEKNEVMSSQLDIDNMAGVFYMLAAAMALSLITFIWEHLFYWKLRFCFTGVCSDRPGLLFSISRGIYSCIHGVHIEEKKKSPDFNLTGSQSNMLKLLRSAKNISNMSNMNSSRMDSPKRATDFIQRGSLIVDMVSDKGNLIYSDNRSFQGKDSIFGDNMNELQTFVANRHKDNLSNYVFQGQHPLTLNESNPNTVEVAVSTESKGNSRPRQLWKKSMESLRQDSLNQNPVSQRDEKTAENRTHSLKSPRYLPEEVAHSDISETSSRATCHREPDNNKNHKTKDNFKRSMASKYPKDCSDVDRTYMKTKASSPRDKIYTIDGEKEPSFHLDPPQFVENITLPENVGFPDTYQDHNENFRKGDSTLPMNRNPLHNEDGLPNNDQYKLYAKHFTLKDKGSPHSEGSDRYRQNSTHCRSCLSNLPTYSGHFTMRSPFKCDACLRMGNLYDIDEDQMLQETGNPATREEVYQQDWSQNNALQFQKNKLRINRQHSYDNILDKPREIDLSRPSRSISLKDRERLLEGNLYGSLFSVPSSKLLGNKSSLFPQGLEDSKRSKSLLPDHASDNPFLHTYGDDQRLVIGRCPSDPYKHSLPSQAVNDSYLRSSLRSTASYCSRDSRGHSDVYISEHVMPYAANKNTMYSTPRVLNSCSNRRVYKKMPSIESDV

GluN1a/GluN2A NMDAR [4] = target: GluN1a/GluN2A NMDAR (Rattus norvegicus, UniProt Q00959); format: cell-based; details: at a concentration of 100 μM
AMPARs = details: competition binding assays; ref [5c]; cited from earlier work
human GluK1 [5] = target: T1, human GluK1 (Homo sapiens, UniProt P39086); test: Electrophysiological assay; format: cell-based; details: electrophysiological assays
T1 sequence (P39086 31-905 isoform P39086-2 limits assumed): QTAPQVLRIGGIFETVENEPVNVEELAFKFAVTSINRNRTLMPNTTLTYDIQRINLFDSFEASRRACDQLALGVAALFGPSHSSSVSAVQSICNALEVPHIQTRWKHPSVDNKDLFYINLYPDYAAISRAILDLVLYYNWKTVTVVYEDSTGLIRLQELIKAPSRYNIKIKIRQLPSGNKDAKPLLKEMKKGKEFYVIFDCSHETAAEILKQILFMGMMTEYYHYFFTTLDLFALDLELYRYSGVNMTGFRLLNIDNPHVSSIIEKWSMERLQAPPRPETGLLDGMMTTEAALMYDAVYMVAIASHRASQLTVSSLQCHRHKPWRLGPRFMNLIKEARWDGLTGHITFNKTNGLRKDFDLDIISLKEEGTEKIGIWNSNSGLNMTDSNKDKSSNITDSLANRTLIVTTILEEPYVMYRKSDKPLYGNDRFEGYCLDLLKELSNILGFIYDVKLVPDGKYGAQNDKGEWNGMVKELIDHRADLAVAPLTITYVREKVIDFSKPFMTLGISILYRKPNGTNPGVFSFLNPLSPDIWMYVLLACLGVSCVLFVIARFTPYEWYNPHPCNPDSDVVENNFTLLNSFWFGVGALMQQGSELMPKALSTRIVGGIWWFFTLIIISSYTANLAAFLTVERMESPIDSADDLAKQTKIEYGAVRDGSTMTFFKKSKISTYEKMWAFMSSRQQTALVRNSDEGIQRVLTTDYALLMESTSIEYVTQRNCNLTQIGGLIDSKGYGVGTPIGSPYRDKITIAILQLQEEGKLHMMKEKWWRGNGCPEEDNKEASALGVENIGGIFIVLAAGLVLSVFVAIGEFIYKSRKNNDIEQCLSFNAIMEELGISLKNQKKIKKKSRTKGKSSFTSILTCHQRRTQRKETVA
Outline: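 Whole-cell patch clamp at −70 mV on HEK293 cells stably expressing homomeric human GluK1 or GluK3. Cells are bathed in HBS pH 7.4 at 20°C and lifted into a piezo-driven theta tube. 30 mM glutamate is applied for 100 ms every 20 s. Antagonist is added to both barrels for about 2 min, giving 5 concentrations per cell, each averaged over 6 sweeps. IC50 values are reported with 95% confidence intervals.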

[6] = target: GluK3 A660S mutant receptor (Homo sapiens, UniProt Q13003, A691S); test: [3H]kainate competition binding to GluK3 A660S mutant membranes; details: 18i 100 μM, 300 μM, 1 mM; 20 nM [3H]kainate; compared with wild type
Outline: (§1)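 Filtration binding on human GluK3a membranes. Wildtype comes from stably transfected HEK293 (hygromycin); the A660S mutant is transiently PEI-transfected for 48 h. Membranes are prepared by hypotonic sonication and washed in 50 mM Tris-citrate pH 7.4. Assay uses 20 nM [3H]kainate, with 1 mM kainate defining non-specific binding. Test compound at 100 μM, 300 μM and 1 mM; three experiments in triplicate.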

native AMPARs = format: cell-based, rat; details: 100 μM, n=4
Outline: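 Field EPSPs in transverse rat hippocampal slices (400 μm), perfused at 29°C. Mossy fibers stimulated via the dentate granule cell layer every 60 s. Responses averaged every 2 min and measured as 20–80% slope. Test compound at 100 μM perfused for 30 min. Results expressed as % of control slope, mean ± s.e.m., n=4, compared by Student's t test.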

wildtype (WT) GluK3 = wildtype (WT) GluK3 (Homo sapiens, UniProt Q13003); test: [3H]kainate competition binding to wildtype GluK3 membranes; details: 18i 100 μM, 300 μM, 1 mM; 20 nM [3H]kainate
Outline: as §1

human GluK1 [7] = target: T1, human GluK1; format: cell-based; details: from KB values
[8] = tested on: male Wistar rats with partial saphenous nerve ligation injury (PSNI); test: Nociceptive behaviour in rats, partial saphenous nerve ligation injury; format: in vivo, rat
Outline: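 Male Wistar rats (~250 g) habituated to testing, tested before saphenous nerve injury. Test compound or vehicle given i.p. (n=5/group), testing starts 15 min later. Von Frey hairs applied to the plantar hindpaw (≤5 s, five times per paw, both paws); thresholds taken from stimulus-response curves. Radiant-heat withdrawal latency is the mean of three stimulations per paw.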

GluN1a/GluN2D NMDAR [9] = target: GluN1a/GluN2D NMDAR (Rattus norvegicus, UniProt Q62645); format: cell-based
GluN1a/GluN2D NMDAR [10] = target: GluN1a/GluN2D NMDAR (Rattus norvegicus, UniProt P35439+Q62645); format: cell-based
GluN1a/GluN2C NMDAR = GluN1a/GluN2C NMDAR (Rattus norvegicus, UniProt P35439+Q00961); format: cell-based
Sequence of GluN1a/GluN2C NMDAR (Q00961 20-1237, other chains not shown): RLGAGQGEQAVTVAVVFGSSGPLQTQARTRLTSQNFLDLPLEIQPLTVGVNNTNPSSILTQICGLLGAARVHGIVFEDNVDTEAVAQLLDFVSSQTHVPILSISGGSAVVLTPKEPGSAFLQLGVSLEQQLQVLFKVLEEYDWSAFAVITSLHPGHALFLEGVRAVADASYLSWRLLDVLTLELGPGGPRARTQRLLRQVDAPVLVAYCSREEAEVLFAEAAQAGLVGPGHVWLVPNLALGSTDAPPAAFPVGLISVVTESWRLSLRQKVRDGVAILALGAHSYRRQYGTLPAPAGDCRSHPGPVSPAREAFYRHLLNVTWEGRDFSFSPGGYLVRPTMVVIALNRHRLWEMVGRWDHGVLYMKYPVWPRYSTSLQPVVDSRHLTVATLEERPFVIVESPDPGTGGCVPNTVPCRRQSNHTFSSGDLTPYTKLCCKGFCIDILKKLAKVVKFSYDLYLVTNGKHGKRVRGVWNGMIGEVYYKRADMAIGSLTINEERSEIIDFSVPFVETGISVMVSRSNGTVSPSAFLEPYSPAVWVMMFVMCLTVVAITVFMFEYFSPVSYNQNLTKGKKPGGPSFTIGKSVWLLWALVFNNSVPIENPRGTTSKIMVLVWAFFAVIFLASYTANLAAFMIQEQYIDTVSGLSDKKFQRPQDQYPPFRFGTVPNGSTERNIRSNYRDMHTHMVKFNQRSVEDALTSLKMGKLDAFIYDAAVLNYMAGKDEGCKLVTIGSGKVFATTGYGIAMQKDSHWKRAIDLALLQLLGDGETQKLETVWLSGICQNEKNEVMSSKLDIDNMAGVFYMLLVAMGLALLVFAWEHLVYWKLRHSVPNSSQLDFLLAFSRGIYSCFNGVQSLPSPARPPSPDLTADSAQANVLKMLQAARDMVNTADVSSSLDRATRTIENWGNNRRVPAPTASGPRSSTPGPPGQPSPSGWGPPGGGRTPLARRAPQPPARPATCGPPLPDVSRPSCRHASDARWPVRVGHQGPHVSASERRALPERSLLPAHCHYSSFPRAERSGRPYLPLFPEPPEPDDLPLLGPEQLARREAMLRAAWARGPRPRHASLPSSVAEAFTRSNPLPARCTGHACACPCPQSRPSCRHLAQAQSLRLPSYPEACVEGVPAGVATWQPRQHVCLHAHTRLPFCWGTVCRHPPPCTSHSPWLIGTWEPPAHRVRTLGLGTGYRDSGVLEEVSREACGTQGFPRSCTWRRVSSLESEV

Compound: O=C(O)[C@H]1NCCN(C(=O)c2ccc3cc(I)ccc3c2)[C@H]1C(=O)O (relative stereo) [Compound 18c, (2R*,3S*)-1-(6-Iodonaphthalene-2-carbonyl)piperazine-2,3-dicarboxylic acid]
GluK2 antagonist activity (human GluK2): no GluK2 antagonist activity

Compound: O=C(O)[C@H]1NCCN(C(=O)c2ccc3cc(-c4ccccc4)ccc3c2)[C@H]1C(=O)O (relative stereo) [Compound 18d, (2R*,3S*)-1-(6-Phenylnaphthalene-2-carbonyl)piperazine-2,3-dicarboxylic acid]
solubility in electrophysiological recording buffer (Solubility observations; 300 μM, room temperature, visible light scattering): insoluble at high concentrations | water solubility (Solubility observations): poor water solubility | antagonism of GluN2B (GluN1a/GluN2B NMDAR [1]): 30–37% | pIC50 (GluN1a/GluN2B NMDAR [2]): < 4.00 | GluK2 antagonist activity (human GluK2): no GluK2 antagonist activity | pIC50 (GluN1a/GluN2A NMDAR [3]): < 4.00 | antagonism of GluN2A (GluN1a/GluN2A NMDAR [4]): 30–37%

Compound: O=C(O)[C@H]1NCCN(C(=O)c2ccc3cc(Br)c4ccccc4c3c2)[C@H]1C(=O)O (relative stereo) [Compound 18h, (2R*,3S*)-1-(9-Bromophenanthrene-3-carbonyl)piperazine-2,3-dicarboxylic acid]
inhibition of [3H]AMPA binding (AMPARs): only very weak inhibitors

Compound: O=C(O)[C@H]1NCCN(C(=O)c2ccc3cc(I)c4ccccc4c3c2)[C@H]1C(=O)O (relative stereo) [Compound 18i, (2R*,3S*)-1-(9-Iodophenanthrene-3-carbonyl)piperazine-2,3-dicarboxylic acid]
fold lower IC50 for GluK1 versus GluK3 (human GluK1 [5]): > 100 fold | inhibition of [3H]kainate binding to A660S point mutant of GluK3 [6]: more potently inhibited | AMPAR mediated fEPSP response in the presence of compound, % of slope (native AMPARs; 30 min perfusion, control 100 ± 2%, mean ± s.e.m.): 99 ± 2% | antagonist activity on AMPAR mediated EPSPs in CA3 region of the hippocampus (native AMPARs): no antagonist activity | inhibition of [3H]kainate binding to wild type GluK3 (wildtype (WT) GluK3): low binding affinity | fold higher affinity for GluK1 compared to 18c (human GluK1 [7]): 1.7 fold | thermal withdrawal latency to radiant heat ([8]; 30 mg/kg i.p., acute, day 7 after PSNI, n=5 per group): increased thermal withdrawal latency in these animals above baseline values | mechanical withdrawal threshold (mechanical allodynia) ([8]; 30 mg/kg i.p., acute, day 7 after PSNI, versus vehicle, n=5 per group): completely reversed the drop in mechanical withdrawal threshold | antinociceptive effects in normal animals ([8]; normal animals before nerve injury (not shown)): exerted antinociceptive effects

Compound: O=C(O)C1NCCN(C(=O)c2ccc3c(ccc4ccccc43)c2)C1C(=O)O (single isomer, unassigned; (+)) [(+)-4, (+)-1-(Phenanthrene-2-carbonyl)piperazine-2,3-dicarboxylic acid]
fold lower affinity for GluN2D than the (−)-4 isomer (GluN1a/GluN2D NMDAR [9]): 50 fold

Compound: O=C(O)C1NCCN(C(=O)c2ccc3c(ccc4ccccc43)c2)C1C(=O)O (stereo not drawn) [(±)-4]
GluK2 antagonist activity (human GluK2): no GluK2 antagonist activity

Compound: O=C(O)[C@@H]1[C@H](C(=O)O)NCCN1C(=O)c1ccc2c(ccc3ccccc32)c1 [(−)-4, (−)-1-(Phenanthrene-2-carbonyl)piperazine-2,3-dicarboxylic acid]
fold higher affinity for GluK1 than the (+)-4 enantiomer (human GluK1 [7]): 27 fold | GluK2 antagonist activity (human GluK2): no GluK2 antagonist activity

Compound: O=C(O)[C@H]1NCCN(C(=O)c2ccc3ccc4ccccc4c3c2)[C@H]1C(=O)O [Compound 5]
inhibition of [3H]AMPA binding (AMPARs): only very weak inhibitors | selectivity for GluN2D versus GluK1 (GluN1a/GluN2D NMDAR [9]; GluN2D Ki versus GluK1 KB): around 10 fold | GluK2 antagonist activity (human GluK2): no GluK2 antagonist activity

Compound: O=C(O)[C@H]1NCCN(C(=O)c2ccc(C#Cc3ccccc3)cc2)[C@H]1C(=O)O [Compound 18k]
inhibition of [3H]AMPA binding (AMPARs): only very weak inhibitors | GluK2 antagonist activity (human GluK2): no GluK2 antagonist activity

Compound: O=C(O)[C@H]1NCCN(C(=O)c2ccc(/N=N/c3ccccc3)cc2)[C@H]1C(=O)O [Compound 18l]
inhibition of [3H]AMPA binding (AMPARs): only very weak inhibitors | GluK2 antagonist activity (human GluK2): no GluK2 antagonist activity

pIC50 (GluN1a/GluN2B NMDAR [2]): < 4.00 | pIC50 (GluN1a/GluN2D NMDAR [10]): < 4.00 | pIC50 (GluN1a/GluN2C NMDAR): < 4.00 | pIC50 (GluN1a/GluN2A NMDAR [3]): < 4.00
Compound: O=C(O)c1ccc2cc(C(=O)N3CCN[C@H](C(=O)O)[C@@H]3C(=O)O)ccc2c1 [Compound 19]

Compound: O=C(O)c1ccc(-c2ccc(C(=O)N3CCN[C@H](C(=O)O)[C@@H]3C(=O)O)cc2)cc1 [Compound 20]
water solubility (Solubility observations): poor water solubility | pIC50 (GluN1a/GluN2B NMDAR [2]): < 4.00 | pIC50 (GluN1a/GluN2C NMDAR): < 4.00 | fold lower affinity for GluK1 compared to 34b (human GluK1 [7]): 5 fold

Compound: O=C(O)[C@H]1NCCN(C(=O)c2ccc(CCc3ccccc3)cc2)[C@H]1C(=O)O [Compound 21]
pIC50 (GluN1a/GluN2B NMDAR [2]): < 4.00 | pIC50 (GluN1a/GluN2D NMDAR [10]): < 4.00 | antagonism of GluN2D (GluN1a/GluN2D NMDAR [9]; at a concentration of 100 μM): ~ 10% | pIC50 (GluN1a/GluN2C NMDAR): < 4.00 | fold lower affinity for GluK1 compared to 34b (human GluK1 [7]): approximately 2 fold | fold lower affinity for GluK1 compared to (±)-4 (human GluK1 [7]): 9 fold | pIC50 (GluN1a/GluN2A NMDAR [3]): < 4.00

Compound: O=C(O)[C@H]1NCCN(C(=O)c2ccc(-c3ccccc3)cc2)[C@H]1C(=O)O [Compound 34b]
GluK2 antagonist activity (human GluK2): no GluK2 antagonist activity

Compound: O=C(O)[C@@H]1NCCN(C(=O)c2ccc3c(ccc4ccccc43)c2)[C@H]1C(=O)O [Compound 34d]
fold lower affinity for GluK1 compared to (±)-4 (human GluK1 [7]): 8 fold

Compound: O=C(O)[C@H]1NCCN(C(=O)c2ccc3c(ccc4cc(Br)ccc43)c2)[C@H]1C(=O)O [Compound 34e]
GluK2 antagonist activity (human GluK2): no GluK2 antagonist activity

Compound: O=C(O)[C@H]1NCCN(Cc2ccc3c(ccc4ccccc43)c2)[C@H]1C(=O)O [Compound 34f]
fold lower affinity for GluK1 compared to (±)-4 (human GluK1 [7]): 5 fold

Compound: O=C(O)[C@H]1NCCN(C(=O)c2ccc3c(c2)CCc2ccccc2-3)[C@H]1C(=O)O [Compound 34g]
GluK2 antagonist activity (human GluK2): no GluK2 antagonist activity

— paper PMC3269097 (Journal of Medicinal Chemistry, 2011)
